In PMC5110259 (Clinical cancer drugs, 2016):

Key:
Nalm-6 cells = experiment: Apoptosis assay via annexin V-FITC/PI staining, Nalm-6; format: cell-based, human; conditions: 24 h; for apoptosis (phosphatidylserine externalization, annexin V-FITC positive cells): 1 μM, flow cytometry
Method in brief: (§1)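 Annexin V-FITC/PI co-staining read by flow cytometry after 24 h exposure. Excitation was at 488 nm, with FITC read on FL1 and PI on FL2. Cells that were PI-positive but annexin-negative were scored as necrotic. Controls were untreated cells, 1% v/v DMSO, 300 μM H2O2, and curcumin and EF-24 at 1 μM. Triplicates; compared with curcumin by Student's t-test.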

DNS cytotoxicity assay [1] = format: cell-based; conditions: human, Hs-27 non-cancerous foreskin fibroblasts
Method in brief: (§2)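 DNS imaging assay. Adherent cells seeded at 5,000/well, incubated 20 h (table footnote says 24 h) with several compound concentrations in 1% v/v DMSO final. Hoechst 33342 and PI (1 μg/ml each, final) added 1 h before imaging 3x3 fields at 20x. Dead cells = Hoechst/PI co-localized nuclei. Values corrected by subtracting the mean % dead of six DMSO wells. CC50 by linear regression, triplicate.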

[2] = tested on: caspase-3/7 in Jurkat cells; experiment: Caspase-3/7 activity assay; format: cell-based, human; conditions: 1 μM, 20 h, NucView 488, flow cytometry
Method in brief: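 Jurkat seeded at 100 cells/μL (24-well) and treated 20 h with 1 μM. Active caspase-3/7 detected in live cells with the NucView 488 fluorogenic substrate by flow cytometry, ~10,000 events per sample. Positive controls were 2 μg/ml camptothecin and 10 μM curcumin, plus DMSO and untreated controls. Triplicates, t-test vs DMSO.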

[3] = tested on: non-malignant MCF-10A and Hs-27 cell lines; experiment: DNS cytotoxicity screen at 1 μM, non-malignant cells; format: cell-based; conditions: 20 h
Method in brief: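 Single-concentration DNS screen: 1 μM in 1% v/v DMSO for 20 h. Hoechst 33342 and PI (1 μg/ml each) added 1 h before automated imaging. Percent dead was calculated from co-stained nuclei out of total nuclei per well. Controls were 300 μM H2O2, 1% DMSO and untreated wells. Run in triplicate and shown as heat map.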

DNS cytotoxicity assay [4] = format: cell-based; conditions: human, Nalm 6 cells vs Hs-27 cells
Method in brief: (§3)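 Suspension cells plated at 10,000/well and exposed 20 h (footnote: 24 h) to graded concentrations in 1% v/v DMSO. Hoechst 33342/PI (1 μg/ml each) added for the final hour, then 3x3-field imaging. Dead cells were double-stained nuclei, DMSO background subtracted. CC50 by linear regression, triplicate. SCI = CC50 non-cancerous / CC50 cancer, using Hs-27 in the table and Hs-27, MCF-10A and CCD-112CoN for Jurkat.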

Nalm 6 = experiment: DNS cytotoxicity assay; format: cell-based; conditions: Homo sapiens, NALM-6, 24 h, read-out: Cytotoxic concentration 50% (CC50)
Method in brief: as §3

Jurkat cells [5] = experiment: Mitochondrial membrane potential assay; format: cell-based, human; conditions: 1 μM, 7 h, JC-1, flow cytometry
Method in brief: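 Jurkat at 3x10^4 cells per mL per well (24-well) exposed 7 h to 1 μM. JC-1 then added, 30 min at 37 °C, followed by flow cytometry of ~10,000 events. 50 μM CCCP served as depolarization control, with 1% DMSO and untreated controls. Triplicates, t-test vs DMSO.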

DNS cytotoxicity assay [6] = format: cell-based; conditions: human, CEM cells vs Hs-27 cells
Method in brief: as §3

CEM = experiment: DNS cytotoxicity assay; format: cell-based; conditions: Homo sapiens, CCRF-CEM, 24 h, read-out: Cytotoxic concentration 50% (CC50)
Method in brief: as §3

DNS cytotoxicity assay [7] = format: cell-based; conditions: human, MCF-10A non-cancerous mammary epithelial cells
Method in brief: as §2

Jurkat cells [8] = experiment: Apoptosis assay via annexin V-FITC/PI staining, Jurkat; format: cell-based, human; conditions: 24 h; for apoptosis (phosphatidylserine externalization, annexin V-FITC positive cells): 1 μM, flow cytometry
Method in brief: as §1

[9] = tested on: leukemia and lymphoma neoplasms; experiment: DNS cytotoxicity screen at 1 μM, leukemia/lymphoma panel; format: cell-based; conditions: human leukemia/lymphoma cell lines
DNS cytotoxicity assay [10] = format: cell-based; conditions: human
Method in brief: as §3

Jurkat = experiment: DNS cytotoxicity assay; format: cell-based; conditions: Homo sapiens, Jurkat, 24 h, read-out: Cytotoxic concentration 50% (CC50)
Method in brief: as §3

DNS cytotoxicity assay [11] = format: cell-based; conditions: human, CCD-112CoN non-cancerous colon fibroblasts
Method in brief: as §2

DNS cytotoxicity assay [12] = format: cell-based; conditions: human, Ramos cells vs Hs-27 cells
Method in brief: as §3

Ramos = experiment: DNS cytotoxicity assay; format: cell-based; conditions: Homo sapiens, Ramos, 24 h, read-out: Cytotoxic concentration 50% (CC50)
Method in brief: as §3

| Compound | apoptosis (phosphatidylserine externalization, annexin V-FITC positive cells) (Nalm-6 cells) | CC50 at 24 h (DNS cytotoxicity assay [1]) [µM] | selectivity ratio at 20 h (DNS cytotoxicity assay [4]) | CC50 (Nalm 6) [µM] | selectivity ratio at 20 h (DNS cytotoxicity assay [6]) | CC50 (CEM) [µM] | CC50 at 24 h (DNS cytotoxicity assay [7]) [µM] | apoptosis (phosphatidylserine externalization, annexin V-FITC positive cells) (Jurkat cells [8]) | selectivity ratio at 20 h (DNS cytotoxicity assay [10]; Jurkat cells vs Hs-27 cells) | CC50 (Jurkat) [µM] | CC50 at 24 h (DNS cytotoxicity assay [11]) [µM] | selectivity ratio at 20 h (DNS cytotoxicity assay [12]) | CC50 (Ramos) [µM] | also measured |
| --- | --- | --- | --- | --- | --- | --- | --- | --- | --- | --- | --- | --- | --- | --- |
| CCN(CC)CCOc1ccc(C(=O)Oc2ccc(C=C3CN(C)CC(=Cc4ccc(OC(=O)c5ccc(OCCN(CC)CC)cc5)cc4)C3=O)cc2)cc1 [Compound 1, 3,5-bis{4-[4-(2-diethylaminoethoxy)phenylcarbonyloxy]benzylidene}-1-methyl-4-piperidone] | ~ 50% | 4.78 ± 0.03 | 5.6 | 0.86 ± 0.03 | 8.1 | 0.59 ± 0.03 | 15.6 ± 0.14 | ~ 70% | 11.1 | 0.43 ± 0.02 | 4.68 ± 0.83 | 6.7 | 0.71 ± 0.01 | apoptotic activity as compared with curcumin (Nalm-6 cells; both compounds at 1 μM): 22.3 fold; caspase-3/7 activation (active caspase 3/7-positive cells) [2]: > 90%; toxicity to non-malignant cell lines (heat map) [3]: low toxicity; mitochondrial depolarization (Jurkat cells [5]): ~ 80%; apoptotic activity as compared with curcumin (Jurkat cells [8]; both compounds at 1 μM): 10 fold; in vitro cytotoxic concentration compared with curcumin [9]: approximately ten times more effective than curcumin; selectivity ratio at 20 h (DNS cytotoxicity assay [10]): > 10; selectivity ratio at 20 h (DNS cytotoxicity assay [10]; Jurkat cells vs CCD-112CoN cells): 10.9; selectivity ratio at 20 h (DNS cytotoxicity assay [10]; Jurkat cells vs MCF-10A cells): 36.3 |
| COc1cc(/C=C/C(=O)CC(=O)/C=C/c2ccc(O)c(OC)c2)ccc1O [Curcumin, reference compound] | did not induce significant PS externalization | 15.3 ± 0.38 | 1.4 | 11 ± 0.2 | 1.4 | 10.6 ± 0.06 | 14.1 ± 0.66 | did not induce significant PS externalization | 1.4 | 10.86 ± 0.04 | 15.8 ± 0.13 | 1.7 | 9.25 ± 0.37 | – |
